Source: ChEMBL document CHEMBL1165873, “Synthesis and in vitro study of methylene-bis-tetrahydro[1,3]thiazolo[4,5-c]isoxazoles as potential nematicidal agents” (2010)
Converted amounts (≈) assume the structure as drawn. The source made the active and inactive calls. The rule behind the calls is not given here.

What was measured:
[1] = system: Trichophyton mentagrophytes; test: Antifungal activity against Trichophyton mentagrophytes IFO 40996 after 48 hrs by broth dilution method; format: functional; settings: IFO 40996, 48 h
In short: (§1)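 Fungi grown on potato dextrose agar for two weeks at 28 °C. Spores washed three times and resuspended in water at 10⁵ spores/mL initial inoculum. Compounds dissolved in DMSO, serial twofold dilutions 120–0.9 µM in potato dextrose broth. Wells inoculated with about 10^4 cells/mL and incubated ~48–72 h at 28 °C. MIC (µM) read against controls; NCCLS broth dilution.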

[2] = system: Candida albicans; test: Antifungal activity against Candida albicans ATCC 10231 after 48 hrs by broth dilution method; format: functional; settings: ATCC 10231, 48 h
In short: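 Yeast grown 48 h at 28 °C in YPD broth (1% yeast extract, 2% peptone, 2% dextrose), centrifuged and washed twice in sterile water. Compounds dissolved in DMSO, serial twofold dilutions 120–0.9 µM in potato dextrose broth. Wells inoculated with about 10^3 cells/mL and incubated ~48–72 h at 28 °C. MIC (µM) read against controls; NCCLS broth dilution.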

[3] = system: Trichophyton rubrum; test: Antifungal activity against Trichophyton rubrum IFO 9185 after 48 hrs by broth dilution method; format: functional; settings: IFO 9185, 48 h; in short: as §1
[4] = system: Aspergillus fumigatus; test: Antifungal activity against Aspergillus fumigatus HIC 6094 after 48 hrs by broth dilution method; format: functional; settings: HIC 6094, 48 h; in short: as §1
[5] = system: Ditylenchus myceliophagus; test: Nematicidal activity against Ditylenchus myceliophagus assessed as immobile nematodes after 2 days; format: functional
[6] = system: Caenorhabditis elegans; test: Nematicidal activity against Caenorhabditis elegans assessed as immobile nematodes after 2 days; format: functional, organism-based
In short: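 Worms raised on 8P plates with Na22 bacteria as food. Adults from five-day cultures suspended in water at about 100–250 nematodes/mL. 100 µL of suspension added to compound solutions at various concentrations in 24-well plates at 25 °C. Percentage of immobile worms scored after two days; LD50 derived.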

Row | SMILES | MIC [1] [µM] | MIC [2] [µM] | MIC [3] [µM] | MIC [4] [µM] | Activity [5] | Activity [6]
1 | COc1ccccc1C1SC2C(=NOC2c2ccc(F)cc2)N1c1ccc(C)cc1 (centres undefined) | 120 (≈ 50.5 µg/mL) | 60 (≈ 25.2 µg/mL) | > 120 | 120 (≈ 50.5 µg/mL) |  | 
2 | COc1ccc(Cc2ccc(OC)c(C3SC4C(=NOC4c4ccc(F)cc4)N3c3ccccc3)c2)cc1C1SC2C(=NOC2c2ccc(F)cc2)N1c1ccccc1 (centres undefined) | 60 (≈ 49.5 µg/mL) | 30 (≈ 24.7 µg/mL) | 30 (≈ 24.7 µg/mL) | 60 (≈ 49.5 µg/mL) | Active | Active
3 | COc1ccccc1C1SC2C(=NOC2c2ccc(F)cc2)N1c1ccc(O)cc1 (centres undefined) | 60 (≈ 25.3 µg/mL) | 60 (≈ 25.3 µg/mL) | > 120 | 60 (≈ 25.3 µg/mL) |  | 
4 | COc1ccccc1C1SC2C(=NOC2c2ccc(F)cc2)N1c1ccc([N+](=O)[O-])cc1 (centres undefined) | 30 (≈ 13.5 µg/mL) | 30 (≈ 13.5 µg/mL) | 120 (≈ 54.2 µg/mL) | 60 (≈ 27.1 µg/mL) |  | 
5 | COc1ccc(Cc2ccc(OC)c(C3SC4C(=NOC4c4ccc(F)cc4)N3c3ccc(Cl)cc3)c2)cc1C1SC2C(=NOC2c2ccc(F)cc2)N1c1ccc(Cl)cc1 (centres undefined) | 3.75 (≈ 3.35 µg/mL) | 3.75 (≈ 3.35 µg/mL) | 3.75 (≈ 3.35 µg/mL) | 3.75 (≈ 3.35 µg/mL) | Active | Active
6 | COc1ccc(Cc2ccc(OC)c(C3SC4C(=NOC4c4ccc(F)cc4)N3c3ccc(C)cc3)c2)cc1C1SC2C(=NOC2c2ccc(F)cc2)N1c1ccc(C)cc1 (centres undefined) | 15 (≈ 12.8 µg/mL) | 7.5 (≈ 6.4 µg/mL) | > 120 | 30 (≈ 25.6 µg/mL) | Active | Active
7 | COc1ccc(Cc2ccc(OC)c(C3SC4C(=NOC4c4ccc(F)cc4)N3c3ccccc3C)c2)cc1C1SC2C(=NOC2c2ccc(F)cc2)N1c1ccccc1C (centres undefined) | 3.75 (≈ 3.2 µg/mL) | 3.75 (≈ 3.2 µg/mL) | 3.75 (≈ 3.2 µg/mL) | 3.75 (≈ 3.2 µg/mL) | Active | Active
8 | COc1ccc(Cc2ccc(OC)c(C3SC4C(=NOC4c4ccc(F)cc4)N3c3ccc([N+](=O)[O-])cc3)c2)cc1C1SC2C(=NOC2c2ccc(F)cc2)N1c1ccc([N+](=O)[O-])cc1 (centres undefined) | 7.5 (≈ 6.86 µg/mL) | 15 (≈ 13.7 µg/mL) | 30 (≈ 27.4 µg/mL) | 30 (≈ 27.4 µg/mL) | Active | Active
9 | COc1ccc(Cc2ccc(OC)c(C3SC4C(=NOC4c4ccc(F)cc4)N3c3ccc(O)cc3)c2)cc1C1SC2C(=NOC2c2ccc(F)cc2)N1c1ccc(O)cc1 (centres undefined) | 7.5 (≈ 6.43 µg/mL) | 15 (≈ 12.9 µg/mL) | 7.5 (≈ 6.43 µg/mL) | 15 (≈ 12.9 µg/mL) | Active | Active
10 | COc1ccccc1C1SC2C(=NOC2c2ccc(F)cc2)N1c1ccccc1C (centres undefined) | 30 (≈ 12.6 µg/mL) | 60 (≈ 25.2 µg/mL) | 15 (≈ 6.31 µg/mL) | 30 (≈ 12.6 µg/mL) |  | 
11 | COc1ccc(Cc2ccc(OC)c(C3SC4C(=NOC4c4ccc(F)cc4)N3c3ccc(F)cc3)c2)cc1C1SC2C(=NOC2c2ccc(F)cc2)N1c1ccc(F)cc1 (centres undefined) | 3.75 (≈ 3.23 µg/mL) | 3.75 (≈ 3.23 µg/mL) | 3.75 (≈ 3.23 µg/mL) | 3.75 (≈ 3.23 µg/mL) | Active | Active
12 | COc1ccccc1C1SC2C(=NOC2c2ccc(F)cc2)N1c1ccc(Cl)cc1 (centres undefined) | 30 (≈ 13.2 µg/mL) | 30 (≈ 13.2 µg/mL) | 30 (≈ 13.2 µg/mL) | 30 (≈ 13.2 µg/mL) |  | 
13 | COc1ccccc1C1SC2C(=NOC2c2ccc(F)cc2)N1c1ccccc1 (centres undefined) | > 120 | 120 (≈ 48.8 µg/mL) | > 120 | > 120 |  | 
14 | COc1ccccc1C1SC2C(=NOC2c2ccc(F)cc2)N1c1ccc(F)cc1 (centres undefined) | 60 (≈ 25.5 µg/mL) | 120 (≈ 50.9 µg/mL) | 60 (≈ 25.5 µg/mL) | 60 (≈ 25.5 µg/mL) |  | 
15 | C[C@@H]1[C@H](O)[C@@H](C)/C=C/C=C/C=C/C=C/C=C/C=C/C=C/[C@H](O[C@@H]2O[C@H](C)[C@@H](O)[C@H](N)[C@@H]2O)C[C@@H]2O[C@](O)(C[C@@H](O)C[C@@H](O)[C@H](O)CC[C@@H](O)C[C@@H](O)CC(=O)O[C@H]1C)C[C@H](O)[C@H]2C(=O)O [AMPHOTERICIN B] | 3.75 (≈ 3.47 µg/mL) | 7.5 (≈ 6.93 µg/mL) | 3.75 (≈ 3.47 µg/mL) | 3.75 (≈ 3.47 µg/mL) |  | 
